“Also recorded” adds a separate entry of the source. Like-named read-outs stand apart in the source and are kept apart here.
Columns and labels:
Kv1.4 = Kv1.4 (Homo sapiens, UniProt P22459); assay type: cell-based; settings: for τact / τinact: voltage step from −100 mV to 0 mV, double exponential fit; for Kv1.4 / Kv channel inhibition (in words): highest concentrations tested
Summary of the method: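 Kv1.4 expressed under tetracycline induction in a CHO-K1 line and recorded by automated whole-cell voltage clamp. Voltage steps went from −100 mV to 0 mV. A double exponential was fitted to current rise and decay to obtain τact and τinact. Kd values were fitted from these, n = 9, SEM. IC50 came from the best fit of peak-current inhibition ± standard deviation of the parameter fit.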

[1] = tested on: Gramicidin A (gA) channel; assay: Gramicidin A based fluorescence quench assay; assay type: biochemical; settings: highest concentration tested
Summary of the method: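 ANTS was loaded into large unilamellar vesicles containing gramicidin A, and Tl+ was added to the suspension. Intravesicular ANTS quenching was followed over time, with nine individual repeats per trace. The initial quench rate gave the Tl+ influx rate. gA2 is the compound concentration that doubles that rate. Where gA2 was not obtained, the highest concentration tested is given.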

Chain of Kv1.4 (P22459 whole entry): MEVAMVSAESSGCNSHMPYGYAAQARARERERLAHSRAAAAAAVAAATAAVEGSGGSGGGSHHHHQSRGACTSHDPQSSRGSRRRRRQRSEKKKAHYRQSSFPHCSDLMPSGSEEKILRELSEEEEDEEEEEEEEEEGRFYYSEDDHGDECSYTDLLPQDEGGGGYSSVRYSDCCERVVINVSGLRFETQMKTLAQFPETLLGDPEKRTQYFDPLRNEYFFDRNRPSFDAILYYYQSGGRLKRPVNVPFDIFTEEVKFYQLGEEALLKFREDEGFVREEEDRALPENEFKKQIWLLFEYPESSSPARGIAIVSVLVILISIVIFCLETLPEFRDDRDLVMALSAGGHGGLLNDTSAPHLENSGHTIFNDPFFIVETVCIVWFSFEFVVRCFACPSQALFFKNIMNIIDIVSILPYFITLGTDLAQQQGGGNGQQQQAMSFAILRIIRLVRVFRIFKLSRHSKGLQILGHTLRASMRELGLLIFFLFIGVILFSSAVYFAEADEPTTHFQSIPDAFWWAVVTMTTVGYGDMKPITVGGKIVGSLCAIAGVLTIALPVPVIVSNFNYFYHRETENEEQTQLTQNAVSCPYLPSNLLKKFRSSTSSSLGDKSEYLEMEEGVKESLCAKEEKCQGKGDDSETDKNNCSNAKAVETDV

NCCc1c(SSc2[nH]c3cc(Br)ccc3c2CCN)[nH]c2cc(Br)ccc12 [1a, 6-bromo-2-mercaptotryptamine dimer]
τact (Kv1.4; 1.5 μM BrMT): 2.54 ± 0.02
τinact (Kv1.4; 1.5 μM BrMT): 136.6 ± 0.6
τact (Kv1.4; 3 μM BrMT): 3.17 ± 0.03
τinact (Kv1.4; 3 μM BrMT): 181 ± 2
τact (Kv1.4; 6 μM BrMT): 4.2 ± 0.4
τinact (Kv1.4; 6 μM BrMT): 300 ± 20
Kv1.4 / Kv channel inhibition (in words) (Kv1.4): strongly inhibit

Cc1ccc2c(CCN)c(SSc3[nH]c4cc(C)ccc4c3CCN)[nH]c2c1 [compound 7]
Kv1.4 / Kv channel inhibition (in words) (Kv1.4): strongly inhibit

NCCc1c(SSc2[nH]c3ccc(Br)cc3c2CCN)[nH]c2ccc(Br)cc12 [compound 8]
gA assay activity / bilayer perturbation (in words) [1]: complete inactivity; also recorded: does not perturb bilayers
Kv1.4 / Kv channel inhibition (in words) (Kv1.4): strongly inhibit

NCCc1c(COCc2[nH]c3cc(Br)ccc3c2CCN)[nH]c2cc(Br)ccc12 [compound 14]
Kv1.4 / Kv channel inhibition (in words) (Kv1.4): strongly inhibit
IC50 (Kv1.4; read-out: IC50 (potency against Kv1.4)): 2700 nM

— publication PMC6007853 (Biochemistry, 2018)
